Reference: ChEMBL document CHEMBL4229363, “Design and synthesis of aryloxypropanolamine as β3-adrenergic receptor antagonist in cancer and lipolysis” (Eur J Med Chem, 2018)
pIC50: −log10 of the molar value. Calls of active or inactive are those of the source. The rule behind the calls is not given here.

How the values were obtained:
[1] = molecular target: T1, Beta-3 adrenergic receptor (Homo sapiens, UniProt P13945); assay: (§1) Antagonist activity at human beta3 adrenergic receptor expressed in HEK293 cells co-expressing Galpha16 assessed as inhibition of isoproterenol-induced intercellular calcium mobilization pre-incubated for 10 mins before isoproterenol addition by Fluo-4AM dye-based fluorescence assay; assay type: functional, cell-based; details: read-out: EC50 (the source's name)
How it was run: (§2)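 HEK293 cells stably co-expressing Gα16 and human β1, β2 or β3 receptor, seeded 24 h. Loaded with 2.00 µmol/L Fluo-4 AM in HBSS (BSA, glucose, 250 µmol/L sulfinpyrazone, pH 7.4) for 45 min at 37 °C. Compounds added for 10 min at room temperature, then isoproterenol dispensed. Calcium fluorescence read at ex 485/em 525 nm. IC50 taken from dose-response curves.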
Target sequence in this assay (P13945 whole entry): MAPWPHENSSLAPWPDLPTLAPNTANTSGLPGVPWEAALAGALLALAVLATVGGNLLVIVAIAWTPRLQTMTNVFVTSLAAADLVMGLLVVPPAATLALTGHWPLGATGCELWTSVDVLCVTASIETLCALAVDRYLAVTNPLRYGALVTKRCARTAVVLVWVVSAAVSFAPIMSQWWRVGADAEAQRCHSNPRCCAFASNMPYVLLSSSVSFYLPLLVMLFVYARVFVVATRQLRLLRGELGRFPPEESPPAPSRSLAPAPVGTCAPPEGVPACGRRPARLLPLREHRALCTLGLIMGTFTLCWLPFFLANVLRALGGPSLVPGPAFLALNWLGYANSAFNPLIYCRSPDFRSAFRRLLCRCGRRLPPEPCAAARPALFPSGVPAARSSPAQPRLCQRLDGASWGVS

[2] = molecular target: Beta-3 adrenergic receptor (Mus musculus) (UniProt P25962); assay: Antagonist activity at beta3 adrenergic receptor in mouse 3T3L1 cells assessed as inhibition of isoproterenol-induced lipolysis by measuring glycerol accumulation after 2 hrs; assay type: functional, cell-based
Beta-3 adrenergic receptor (Mus musculus), sequence (P25962 whole entry): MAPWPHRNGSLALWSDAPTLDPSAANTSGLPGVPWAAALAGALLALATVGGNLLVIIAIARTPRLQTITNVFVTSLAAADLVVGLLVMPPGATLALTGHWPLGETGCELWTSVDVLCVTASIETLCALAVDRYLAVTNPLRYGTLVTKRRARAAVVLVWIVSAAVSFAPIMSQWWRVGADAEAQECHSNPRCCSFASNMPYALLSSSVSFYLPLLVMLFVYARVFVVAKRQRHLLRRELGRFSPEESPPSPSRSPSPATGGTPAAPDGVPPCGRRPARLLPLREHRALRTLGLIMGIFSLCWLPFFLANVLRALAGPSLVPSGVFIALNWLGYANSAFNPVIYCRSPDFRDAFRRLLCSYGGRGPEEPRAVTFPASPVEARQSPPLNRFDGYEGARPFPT
How it was run: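 3T3-L1 preadipocytes were grown on gelatin to confluence, then differentiated with 10 µg/ml insulin, 1 µM dexamethasone and 0.5 mM IBMX for 48 hr, followed by insulin alone for 48 hr. Mature adipocytes were washed and given phenol red-free DMEM with 2% fatty acid-free BSA and 1 µM isoproterenol ± antagonist for 2 hr. Glycerol in cleared medium was read by kit at 550 nm. Mean ± SE, three independent experiments.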

[3] = molecular target: Beta-2 adrenergic receptor (Homo sapiens, UniProt P07550); assay: Antagonist activity at human beta2 adrenergic receptor expressed in HEK293 cells co-expressing Galpha16 assessed as inhibition of isoproterenol-induced intercellular calcium mobilization pre-incubated for 10 mins before isoproterenol addition by Fluo-4AM dye-based fluorescence assay; assay type: functional, cell-based; details: read-out: EC50 (the source's name); how it was run: as §2
Beta-2 adrenergic receptor, sequence (P07550 whole entry): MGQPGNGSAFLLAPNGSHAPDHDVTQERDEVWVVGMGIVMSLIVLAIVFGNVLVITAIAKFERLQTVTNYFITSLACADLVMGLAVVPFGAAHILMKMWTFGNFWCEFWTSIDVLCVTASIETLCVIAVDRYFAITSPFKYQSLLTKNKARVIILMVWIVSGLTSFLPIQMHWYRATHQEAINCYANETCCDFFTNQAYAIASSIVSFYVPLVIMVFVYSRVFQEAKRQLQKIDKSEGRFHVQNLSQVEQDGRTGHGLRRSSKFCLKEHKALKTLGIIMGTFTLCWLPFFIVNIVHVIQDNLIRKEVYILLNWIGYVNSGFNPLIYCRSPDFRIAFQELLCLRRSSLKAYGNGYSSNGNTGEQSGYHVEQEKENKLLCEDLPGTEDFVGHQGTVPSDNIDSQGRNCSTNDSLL

[4] = molecular target: Beta-1 adrenergic receptor (Homo sapiens, UniProt P08588); assay: Antagonist activity at human beta1 adrenergic receptor expressed in HEK293 cells co-expressing Galpha16 assessed as inhibition of isoproterenol-induced intercellular calcium mobilization pre-incubated for 10 mins before isoproterenol addition by Fluo-4AM dye-based fluorescence assay; assay type: functional, cell-based; details: read-out: EC50 (the source's name); how it was run: as §2
Beta-1 adrenergic receptor, sequence (P08588 whole entry): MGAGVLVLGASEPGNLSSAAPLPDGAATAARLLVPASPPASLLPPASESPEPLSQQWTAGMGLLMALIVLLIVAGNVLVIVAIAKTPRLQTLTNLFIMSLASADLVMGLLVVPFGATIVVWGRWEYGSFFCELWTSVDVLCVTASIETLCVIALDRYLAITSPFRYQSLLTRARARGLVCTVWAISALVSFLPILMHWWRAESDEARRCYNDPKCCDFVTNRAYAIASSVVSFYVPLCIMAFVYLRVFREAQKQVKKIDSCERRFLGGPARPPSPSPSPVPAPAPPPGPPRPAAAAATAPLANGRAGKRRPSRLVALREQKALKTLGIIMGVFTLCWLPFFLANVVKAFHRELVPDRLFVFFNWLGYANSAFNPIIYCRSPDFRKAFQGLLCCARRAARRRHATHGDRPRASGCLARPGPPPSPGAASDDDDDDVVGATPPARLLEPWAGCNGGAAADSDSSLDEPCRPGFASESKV

Homo sapiens [5] = organism: Homo sapiens; assay: Selectivity ratio of EC50 for displacement of [125I]iodocyanopindolol for human beta2 adrenergic receptor expressed in CHO dhfr cell membranes to EC50 for displacement of [125I]iodocyanopindolol from human beta3 adrenergic receptor expressed in CHO dhfr cell membranes
Homo sapiens [6] = organism: Homo sapiens; assay: Selectivity ratio of EC50 for displacement of [125I]iodocyanopindolol for human beta1 adrenergic receptor expressed in CHO dhfr cell membranes to EC50 for displacement of [125I]iodocyanopindolol from human beta3 adrenergic receptor expressed in CHO dhfr cell membranes
Homo sapiens [7] = organism: Homo sapiens; assay: Selectivity index, ratio of EC50 for human beta2 adrenergic receptor to EC50 for human beta3 adrenergic receptor
Mus musculus [8] = assay: Antitumor activity against mouse C26 cells xenografted in BALB/c mouse assessed as decrease in tumor volume at 2.5 mg/kg, ip dosed daily for 13 days; assay type: functional, organism-based
Mus musculus [9] = assay: Inhibition of tumor-induced body weight loss in BALB/c mouse xenografted with mouse C26 cells assessed as reduction in body weight at 2.5 mg/kg, ip dosed daily for 13 days (reference value: 8.3%); assay type: functional; set-up: scale not given: the % may be the effect or the level left
Homo sapiens [10] = organism: Homo sapiens; assay: Selectivity index, ratio of EC50 for human beta1 adrenergic receptor to EC50 for human beta3 adrenergic receptor
Mus musculus [11] = assay: Antilipolytic activity against mouse C26 cells xenografted in BALB/c mouse assessed as reduction in lipolysis of body fat by measuring glycerol content in serum at 2.5 mg/kg, ip dosed daily for 13 days; assay type: functional, organism-based
[12] = molecular target: T1, Beta-3 adrenergic receptor; assay: as §1, with “Potency index, ratio of EC50 for L-748,337 to EC50 for test compound for antagonist” for “Antagonist”; assay type: functional, cell-based
Target sequence in this assay (P13945 whole entry, looked up): as the sequence (P13945 whole entry) above

| SMILES | pIC50 [1] | pIC50 [3] | pIC50 [4] | further results |
| --- | --- | --- | --- | --- |
| COc1ccccc1NC(=O)Nc1ccc(CCNC[C@H](O)COc2cccc3[nH]ccc23)cc1 | 8.07 |  |  |  |
| O=C(Nc1ccc(F)cc1)Nc1ccc(CCNC[C@H](O)COc2cccc3[nH]ccc23)cc1 | 8.60 |  |  | inhibition [2]: Active |
| CC(=O)NCc1cccc(OC[C@@H](O)CNCCc2ccc(NS(=O)(=O)Nc3ccccc3)cc2)c1 | 8.47 | 5.07 | 6.65 |  |
| CCc1ccccc1OC[C@@H](O)CNCCc1ccc(NC(=O)Cc2ccccc2)cc1 | 8.06 | 6.55 | 7.43 |  |
| O=S(=O)(Nc1ccc(CCNC[C@H](O)COc2cccc3[nH]ccc23)cc1)c1ccccc1 | 8.68 | 6.45 | 7.83 |  |
| COc1ccc(NC(=O)Nc2ccc(CCNC[C@H](O)COc3cccc4[nH]ccc34)cc2)cc1 | 8.83 |  |  | inhibition [2]: Active |
| O=C(Nc1ccc(CCNC[C@H](O)COc2cccc3[nH]ccc23)cc1)Nc1cccc(F)c1 | 8.53 |  |  |  |
| COC(=O)Nc1ccccc1NC(=O)Nc1ccc(CCNC[C@H](O)COc2cccc3[nH]ccc23)cc1 | 8.58 |  |  |  |
| CCCCCC(=O)Nc1ccc(NC(=O)Nc2ccc(CCNC[C@H](O)COc3cccc4[nH]ccc34)cc2)cc1 | 7.98 |  |  |  |
| O=C(Nc1ccc(CCNC[C@H](O)COc2cccc3[nH]ccc23)cc1)NC1CCCCC1 | 8.54 |  |  | inhibition [2]: Active |
| CC(=O)NCc1cccc(OC[C@@H](O)CNCCc2ccc(NS(=O)(=O)c3ccccc3)cc2)c1 |  |  |  | Ratio EC50 (Homo sapiens [5]): 45; inhibition [2]: Active; Ratio EC50 (Homo sapiens [6]): > 90 |
| O=C(Nc1ccc(CCNC[C@H](O)COc2cccc3[nH]ccc23)cc1)c1ccccc1 | 8.85 | 6.93 | 7.44 |  |
| O=C(Nc1ccc(CCNC[C@H](O)COc2cccc3[nH]ccc23)cc1)Nc1ccccc1F | 8.45 |  |  |  |
| COc1cccc(NC(=O)Nc2ccc(CCNC[C@H](O)COc3cccc4[nH]ccc34)cc2)c1 | 8.34 |  |  |  |
| O=C(Nc1ccccc1)Nc1ccc(CCNC[C@H](O)COc2cccc3[nH]ccc23)cc1 | 9.29 | 7.28 | 8.54 | inhibition [2]: Active; Ratio EC50 (Homo sapiens [7]): 100; Activity (Mus musculus [8]): Active; Activity (Mus musculus [9]): 4.6%; Ratio EC50 (Homo sapiens [10]): 6; Activity (Mus musculus [11]): Active; Ratio EC50 [12]: 23 |
| CCc1ccccc1OC[C@@H](O)CNCCc1ccc(NS(=O)(=O)c2ccccc2)cc1 | 7.95 | 6.02 | 6.52 |  |
| CCc1ccccc1OC[C@@H](O)CNCCc1ccc(NC(=O)Nc2ccccc2)cc1 | 7.26 | 5.85 | 6.37 |  |
| CCCCCC(=O)Nc1ccccc1NC(=O)Nc1ccc(CCNC[C@H](O)COc2cccc3[nH]ccc23)cc1 | 8.68 |  |  |  |
| CC(C)NC(=O)Nc1ccc(CCNC[C@H](O)COc2cccc3[nH]ccc23)cc1 | 8.99 |  |  | inhibition [2]: Active |
| O=C(NCCc1ccccc1)Nc1ccc(CCNC[C@H](O)COc2cccc3[nH]ccc23)cc1 | 8.67 |  |  | inhibition [2]: Active |
| CC(=O)NCc1cccc(OC[C@@H](O)CNCCc2ccc(NC(=O)Cc3ccccc3)cc2)c1 | 8.34 | 4.80 | 5.21 |  |
| CCc1ccccc1OC[C@@H](O)CNCCc1ccc(NC(=O)c2ccccc2)cc1 | 8.11 | 6.53 | 6.91 |  |
| CCCCCC(=O)Nc1cccc(NC(=O)Nc2ccc(CCNC[C@H](O)COc3cccc4[nH]ccc34)cc2)c1 | 8.75 |  |  |  |
| O=C(Cc1ccccc1)Nc1ccc(CCNC[C@H](O)COc2cccc3[nH]ccc23)cc1 | 8.96 | 7.08 | 8.12 |  |
| CC(=O)NCc1cccc(OC[C@@H](O)CNCCc2ccc(NC(=O)Nc3ccccc3)cc2)c1 | 8.33 | 5.01 | 4.90 |  |
| CC(=O)NCc1cccc(OC[C@@H](O)CNCCc2ccc(NC(=O)c3ccccc3)cc2)c1 | 8.11 | 5.22 | 4.00 |  |
| COC(=O)Nc1cccc(NC(=O)Nc2ccc(CCNC[C@H](O)COc3cccc4[nH]ccc34)cc2)c1 | 8.78 |  |  |  |
| COC(=O)Nc1ccc(NC(=O)Nc2ccc(CCNC[C@H](O)COc3cccc4[nH]ccc34)cc2)cc1 | 8.85 |  |  | inhibition [2]: Active |
